Experiments:
[1] = target: Trace amine-associated receptor 1 (Mus musculus) (UniProt Q923Y8); test: Antagonist activity at mouse TAAR1 assessed as residual stimulation by in vitro cAMP functional assay relative to control; parameters: concentration or dose not given beside the values
How it was run: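 Mouse TAAR1 in vitro cAMP functional assay using the endogenous agonist β-PEA. The read-out is the residual β-PEA stimulation remaining at the maximum test-compound concentration. Values are averages of at least two independent experiments.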

[2] = Intrinsic clearance in mouse liver microsomes measured per mg of protein; assay type: ADME, Microsome
How it was run: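 Intrinsic clearance from in vitro incubation of compound with mouse liver microsomes, expressed per mg microsomal protein.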

[3] = Bioavailability in mouse at 5 mg/kg, ip; assay type: ADME, organism-based; conditions: in vivo
How it was run: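 Single-dose pharmacokinetics in mice comparing parenteral routes: intravenous at 2.5 mg/kg and intraperitoneal at 5 mg/kg. Plasma concentrations were followed over time. Bioavailability was derived for the ip route, and Cmax was taken from the ip plasma profile.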

[4] = Ratio of drug level in brain to plasma in mouse at 2.5 mg/kg, iv; assay type: ADME, organism-based; parameters: dose 2.5 mg/kg, route intravenous; conditions: read-out: BPR
How it was run: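 Single-dose pharmacokinetics in mice with parenteral dosing, either 2.5 mg/kg iv or 5 mg/kg ip. Drug levels were measured in plasma, with brain exposure taken as the brain/plasma concentration ratio.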

Chain of Trace amine-associated receptor 1 (Mus musculus) (Q923Y8 whole entry): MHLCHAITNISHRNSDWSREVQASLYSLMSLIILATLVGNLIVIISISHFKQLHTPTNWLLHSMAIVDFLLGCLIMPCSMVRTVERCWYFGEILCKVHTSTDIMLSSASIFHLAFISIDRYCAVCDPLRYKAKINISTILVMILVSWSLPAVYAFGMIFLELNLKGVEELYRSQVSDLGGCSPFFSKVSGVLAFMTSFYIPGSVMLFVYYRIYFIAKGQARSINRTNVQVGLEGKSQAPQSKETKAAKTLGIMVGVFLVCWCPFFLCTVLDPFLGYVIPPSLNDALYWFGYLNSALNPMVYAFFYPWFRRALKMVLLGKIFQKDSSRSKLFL

In the case of CCOc1cccc(NC(=O)c2ccc(N3CCCC3)c(C(F)(F)F)c2)c1, the Activity [1] was -12%, the clearance [2] was 109 µL/min/mg and the bioavailability [3] was 74%. The Kp [4] was 0.5.

— ChEMBL document CHEMBL1667822, “Selective antagonists of mouse trace amine-associated receptor 1 (mTAAR1): discovery of EPPTB (RO5212773)” (Bioorg Med Chem Lett, 2011)
